Results as given in ChEMBL document CHEMBL1142133 (2007).

What was measured:
Format in all cases: functional
[1] = system: Cryptococcus neoformans; experiment: Antifungal activity against flucytosine-resistant Cryptococcus neoformans 98.1121 by checkerboard method
[2] = system: Cryptococcus neoformans; experiment: Antifungal activity against flucytosine-resistant Cryptococcus neoformans 280 by checkerboard method
[3] = system: Cryptococcus neoformans; experiment: Antifungal activity against flucytosine-resistant Cryptococcus neoformans 533 by checkerboard method
[4] = system: Cryptococcus neoformans; experiment: Antifungal activity against flucytosine-resistant Cryptococcus neoformans 285 by checkerboard method
[5] = system: Cryptococcus neoformans; experiment: Antifungal activity against flucytosine-resistant Cryptococcus neoformans 18476 by checkerboard method
[6] = system: Cryptococcus neoformans; experiment: Antifungal activity against flucytosine-resistant Cryptococcus neoformans 550 by checkerboard method
[7] = system: Cryptococcus neoformans; experiment: Antifungal activity against flucytosine-resistant Cryptococcus neoformans 98.0176 by checkerboard method
[8] = system: Cryptococcus neoformans; experiment: Antifungal activity against flucytosine-resistant Cryptococcus neoformans 276 by checkerboard method
[9] = system: Cryptococcus neoformans; experiment: Antifungal activity against flucytosine-resistant Cryptococcus neoformans 98.0673 by checkerboard method
[10] = system: Cryptococcus neoformans; experiment: Antifungal activity against flucytosine-resistant Cryptococcus neoformans 99.1026 by checkerboard method
[11] = system: Cryptococcus neoformans; experiment: Antifungal activity against flucytosine-resistant Cryptococcus neoformans 98.1121 at 64 ug/ml after 72 hrs by time-kill method
How it was run: (§1)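 Time-kill assay on flucytosine-resistant isolates. […] Viable counts were taken as log10 CFU per ml after 72 h of incubation.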

[12] = system: Cryptococcus neoformans; experiment: Antifungal activity against flucytosine-resistant Cryptococcus neoformans 285 by checkerboard method in presence of amphotericin B
[13] = system: Cryptococcus neoformans; experiment: Antifungal activity against flucytosine-resistant Cryptococcus neoformans 533 at 64 ug/ml after 72 hrs by time-kill method
How it was run: (§2)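 Time-kill assay run as in the authors' earlier method. […] Read-out was log10 CFU/ml after 72 h incubation, compared with a drug-free control.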

[14] = system: Cryptococcus neoformans; experiment: Antifungal activity against flucytosine-resistant Cryptococcus neoformans 98.0176 by checkerboard method in presence of amphotericin B
[15] = system: Cryptococcus neoformans; experiment: Antifungal activity against flucytosine-resistant Cryptococcus neoformans 98.1121 by Etest method in presence of amphotericin B
[16] = system: Cryptococcus neoformans; experiment: Antifungal activity against flucytosine-resistant Cryptococcus neoformans 98.0176 at 64 ug/ml after 72 hrs by time-kill method; how it was run: as §2
[17] = system: Cryptococcus neoformans; experiment: Antifungal activity against flucytosine-resistant Cryptococcus neoformans 18476 by Etest method in presence of amphotericin B
[18] = system: Cryptococcus neoformans; experiment: Antifungal activity against flucytosine-resistant Cryptococcus neoformans 280 by Etest method in presence of amphotericin B
[19] = system: Cryptococcus neoformans; experiment: Antifungal activity against flucytosine-resistant Cryptococcus neoformans 98.0673 by Etest method in presence of amphotericin B
[20] = system: Cryptococcus neoformans; experiment: Antifungal activity against flucytosine-resistant Cryptococcus neoformans 18476 by checkerboard method in presence of amphotericin B
[21] = system: Cryptococcus neoformans; experiment: Antifungal activity against flucytosine-resistant Cryptococcus neoformans 280 at 64 ug/ml after 72 hrs by time-kill method; how it was run: as §2
[22] = system: Cryptococcus neoformans; experiment: Antifungal activity against flucytosine-resistant Cryptococcus neoformans 550 by checkerboard method in presence of amphotericin B
[23] = system: Cryptococcus neoformans; experiment: Antifungal activity against flucytosine-resistant Cryptococcus neoformans 276 at 64 ug/ml after 72 hrs by time-kill method; how it was run: as §2
[24] = system: Cryptococcus neoformans; experiment: Antifungal activity against flucytosine-resistant Cryptococcus neoformans 98.1121 by checkerboard method in presence of amphotericin B
[25] = system: Cryptococcus neoformans; experiment: Antifungal activity against flucytosine-resistant Cryptococcus neoformans 285 by Etest method in presence of amphotericin B
[26] = system: Cryptococcus neoformans; experiment: Antifungal activity against flucytosine-resistant Cryptococcus neoformans 276 by checkerboard method in presence of amphotericin B
[27] = system: Cryptococcus neoformans; experiment: Antifungal activity against flucytosine-resistant Cryptococcus neoformans 550 by Etest method in presence of amphotericin B
[28] = system: Cryptococcus neoformans; experiment: Antifungal activity against flucytosine-resistant Cryptococcus neoformans 276 by Etest method in presence of amphotericin B
[29] = system: Cryptococcus neoformans; experiment: Antifungal activity against flucytosine-resistant Cryptococcus neoformans 98.0673 at 64 ug/ml after 72 hrs by time-kill method; how it was run: as §2
[30] = system: Cryptococcus neoformans; experiment: Antifungal activity against flucytosine-resistant Cryptococcus neoformans 98.0176 by Etest method in presence of amphotericin B
[31] = system: Cryptococcus neoformans; experiment: Antifungal activity against flucytosine-resistant Cryptococcus neoformans 99.1026 at 64 ug/ml after 72 hrs by time-kill method; how it was run: as §1
[32] = system: Cryptococcus neoformans; experiment: Antifungal activity against flucytosine-resistant Cryptococcus neoformans 533 by Etest method in presence of amphotericin B
[33] = system: Cryptococcus neoformans; experiment: Antifungal activity against flucytosine-resistant Cryptococcus neoformans 99.1026 by checkerboard method in presence of amphotericin B
[34] = system: Cryptococcus neoformans; experiment: Antifungal activity against flucytosine-resistant Cryptococcus neoformans 533 by checkerboard method in presence of amphotericin B
[35] = system: Cryptococcus neoformans; experiment: Antifungal activity against flucytosine-resistant Cryptococcus neoformans 98.0673 by checkerboard method in presence of amphotericin B
[36] = system: Cryptococcus neoformans; experiment: Antifungal activity against flucytosine-resistant Cryptococcus neoformans 99.1026 by Etest method in presence of amphotericin B
[37] = system: Cryptococcus neoformans; experiment: Antifungal activity against flucytosine-resistant Cryptococcus neoformans 550 at 64 ug/ml after 72 hrs by time-kill method; how it was run: as §2
[38] = system: Cryptococcus neoformans; experiment: Antifungal activity against flucytosine-resistant Cryptococcus neoformans 18476 at 64 ug/ml after 72 hrs by time-kill method; how it was run: as §2
[39] = system: Cryptococcus neoformans; experiment: Antifungal activity against flucytosine-resistant Cryptococcus neoformans 280 by checkerboard method in presence of amphotericin B

O=c1[nH]cc(F)c(=O)[nH]1 [FLUOROURACIL]
MIC [1]: 256 µg/mL | MIC [2]: 256 µg/mL | MIC [3]: 256 µg/mL | MIC [4]: 4 µg/mL | MIC [5]: 0.25 µg/mL | MIC [6]: 0.5 µg/mL | MIC [7]: 0.008 µg/mL | MIC [8]: 256 µg/mL | MIC [9]: 16 µg/mL | MIC [10]: 8 µg/mL

Nc1nc(=O)[nH]cc1F [FLUCYTOSINE]
log10CFU/ml [11]: 7.5 | MIC [12]: 0.25 µg/mL | MIC [1]: 256 µg/mL | MIC [2]: 256 µg/mL | MIC [3]: 256 µg/mL | log10CFU/ml [13]: 7.5 | MIC [14]: 0.5 µg/mL | MIC [15]: > 32 µg/mL | MIC [4]: 32 µg/mL | log10CFU/ml [16]: 7.4 | MIC [17]: > 32 µg/mL | MIC [18]: > 32 µg/mL | MIC [19]: > 32 µg/mL | MIC [5]: 256 µg/mL | MIC [20]: 1 µg/mL | MIC [6]: 128 µg/mL | log10CFU/ml [21]: 7.4 | MIC [7]: 64 µg/mL | MIC [22]: 0.5 µg/mL | log10CFU/ml [23]: 7.3 | MIC [24]: 0.25 µg/mL | MIC [25]: > 32 µg/mL | MIC [26]: 4 µg/mL | MIC [27]: > 32 µg/mL | MIC [28]: > 32 µg/mL | log10CFU/ml [29]: 7.4 | MIC [30]: > 32 µg/mL | log10CFU/ml [31]: 7.1 | MIC [32]: > 32 µg/mL | MIC [33]: 1 µg/mL | MIC [8]: 256 µg/mL | MIC [9]: 64 µg/mL | MIC [34]: 0.5 µg/mL | MIC [10]: 32 µg/mL | MIC [35]: 16 µg/mL | MIC [36]: > 32 µg/mL | log10CFU/ml [37]: 7.2 | log10CFU/ml [38]: 7.5 | MIC [39]: 0.5 µg/mL
